{"source": "ChEMBL document CHEMBL1125832", "about": "“Synthesis and dopaminergic activity of 3-substituted 1-(aminomethyl)-3,4-dihydro-5,6-dihydroxy-1H-2-benzopyrans: characterization of an auxiliary binding region in the D1 receptor” (J Med Chem, 1991)", "key": {"[1]": {"biological_target": "Beta-1 adrenergic receptor (Rattus norvegicus, UniProt P18090)", "sequence (P18090 whole entry)": "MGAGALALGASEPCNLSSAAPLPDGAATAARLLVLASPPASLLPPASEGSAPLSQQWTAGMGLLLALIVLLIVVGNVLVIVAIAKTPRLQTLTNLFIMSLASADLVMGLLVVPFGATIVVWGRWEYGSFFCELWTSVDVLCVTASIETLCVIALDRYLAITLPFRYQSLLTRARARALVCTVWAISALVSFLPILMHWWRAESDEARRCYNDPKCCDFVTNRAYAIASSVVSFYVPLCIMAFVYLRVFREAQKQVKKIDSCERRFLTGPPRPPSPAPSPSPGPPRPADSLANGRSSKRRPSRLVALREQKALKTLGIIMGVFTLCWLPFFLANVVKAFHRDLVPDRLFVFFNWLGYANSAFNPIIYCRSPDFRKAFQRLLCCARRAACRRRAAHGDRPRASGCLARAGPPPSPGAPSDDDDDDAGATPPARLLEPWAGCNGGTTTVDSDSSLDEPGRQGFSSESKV", "assay": "Binding affinity towards beta-1 adrenergic receptor using [3H]iodocyanopindolol as radioligand in competitive binding assay", "conditions": "in the assay text read “[125I]iodocyanopindolol” for “[3H]iodocyanopindolol”", "summary_of_the_method": "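β-adrenergic sites in rat striatal membranes. Label [125I]iodocyanopindolol at 50 pM final; nonspecific binding with 10 μM propranolol. Incubated 1 h at 37 °C, then filtered. Ki via Cheng-Prusoff.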"}, "[2]": {"biological_target": "T1, Adrenergic receptor alpha-2 (Rattus norvegicus, UniProt P22086+P19328+P22909)", "T1 sequence (P22086 whole entry)": "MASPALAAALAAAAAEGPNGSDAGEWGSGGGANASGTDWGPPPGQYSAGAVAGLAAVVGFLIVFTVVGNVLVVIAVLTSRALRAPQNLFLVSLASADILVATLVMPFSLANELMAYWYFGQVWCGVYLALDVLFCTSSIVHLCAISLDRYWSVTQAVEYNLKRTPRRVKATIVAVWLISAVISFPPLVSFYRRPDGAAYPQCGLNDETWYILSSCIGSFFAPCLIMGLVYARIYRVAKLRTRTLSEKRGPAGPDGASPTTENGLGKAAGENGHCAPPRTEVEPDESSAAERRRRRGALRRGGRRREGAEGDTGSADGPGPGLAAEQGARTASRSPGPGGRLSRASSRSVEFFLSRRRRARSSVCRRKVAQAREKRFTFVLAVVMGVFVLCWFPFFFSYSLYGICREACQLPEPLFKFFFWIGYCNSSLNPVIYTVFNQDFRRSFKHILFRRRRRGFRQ", "T1 sequence (P19328 whole entry)": "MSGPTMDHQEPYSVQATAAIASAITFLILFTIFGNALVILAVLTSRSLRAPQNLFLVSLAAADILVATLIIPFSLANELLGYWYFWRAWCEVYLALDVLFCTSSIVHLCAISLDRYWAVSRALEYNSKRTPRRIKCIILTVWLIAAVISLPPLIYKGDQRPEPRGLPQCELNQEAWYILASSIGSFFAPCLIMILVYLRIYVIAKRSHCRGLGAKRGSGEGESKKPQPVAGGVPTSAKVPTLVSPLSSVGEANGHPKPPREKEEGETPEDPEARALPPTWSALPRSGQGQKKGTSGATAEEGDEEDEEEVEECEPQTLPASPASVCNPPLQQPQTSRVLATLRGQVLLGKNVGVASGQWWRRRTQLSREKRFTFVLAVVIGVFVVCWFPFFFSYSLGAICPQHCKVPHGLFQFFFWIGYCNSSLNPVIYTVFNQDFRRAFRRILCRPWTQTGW", "T1 sequence (P22909 whole entry)": "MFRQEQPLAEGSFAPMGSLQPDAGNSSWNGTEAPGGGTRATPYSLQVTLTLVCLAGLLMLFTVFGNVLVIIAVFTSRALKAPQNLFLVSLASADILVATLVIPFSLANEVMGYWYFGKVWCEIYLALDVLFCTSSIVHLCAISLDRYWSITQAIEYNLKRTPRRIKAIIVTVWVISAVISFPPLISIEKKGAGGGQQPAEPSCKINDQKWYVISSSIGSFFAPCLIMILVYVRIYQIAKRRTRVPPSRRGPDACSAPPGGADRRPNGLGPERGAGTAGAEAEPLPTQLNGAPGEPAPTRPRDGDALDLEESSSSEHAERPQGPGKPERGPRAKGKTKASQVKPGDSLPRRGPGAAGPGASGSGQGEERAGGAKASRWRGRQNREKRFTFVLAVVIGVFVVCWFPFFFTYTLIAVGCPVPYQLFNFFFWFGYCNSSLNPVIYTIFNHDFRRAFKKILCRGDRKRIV", "assay": "Binding affinity towards alpha-2 adrenergic receptor using [3H]rauwolscine as radioligand in competitive binding assay", "assay_type": "protein assay", "summary_of_the_method": "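Frozen rat cortex membranes in Tris pH 7.4 buffer with NaCl, KCl, MgCl2, CaCl2 and ascorbate. [3H]rauwolscine at 325 pM final; nonspecific binding with 10 μM yohimbine. Incubated 45 min at 37 °C, then filtered. Ki derived from IC50 by Cheng-Prusoff.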"}}, "data": [{"smiles": "CC(C)(C)C1Cc2c(ccc(O)c2O)[C@H](CN)O1", "note": "(some centres not stated)", "values": [{"measurement": "Ki", "setting": "[1]", "value": "> 10", "unit": "µM"}, {"measurement": "Ki", "setting": "[2]", "value": 0.45, "unit": "µM"}]}, {"smiles": "C=CCNC[C@@H]1OC(C2CCCCC2)Cc2c1ccc(O)c2O", "note": "(some centres not stated)", "values": [{"measurement": "Ki", "setting": "[1]", "value": "> 10", "unit": "µM"}, {"measurement": "Ki", "setting": "[2]", "value": 2.2, "unit": "µM"}]}, {"smiles": "NC[C@@H]1OC(c2ccccc2)Cc2c1ccc(O)c2O", "note": "(some centres not stated)", "values": [{"measurement": "Ki", "setting": "[1]", "value": "> 10", "unit": "µM"}, {"measurement": "Ki", "setting": "[2]", "value": 0.122, "unit": "µM"}]}, {"smiles": "NC[C@@H]1OC(C2CCCCC2)Cc2c1ccc(O)c2O", "note": "(some centres not stated)", "values": [{"measurement": "Ki", "setting": "[1]", "value": "> 10", "unit": "µM"}, {"measurement": "Ki", "setting": "[2]", "value": 0.271, "unit": "µM"}]}, {"smiles": "NC[C@H]1O[C@@H](c2ccccc2)Cc2c1ccc(O)c2O", "values": [{"measurement": "Ki", "setting": "[1]", "value": "> 10", "unit": "µM"}, {"measurement": "Ki", "setting": "[2]", "value": 2.5, "unit": "µM"}]}, {"smiles": "NC[C@@H]1O[C@H](c2ccccc2)Cc2c1ccc(O)c2O", "values": [{"measurement": "Ki", "setting": "[1]", "value": "> 10", "unit": "µM"}, {"measurement": "Ki", "setting": "[2]", "value": 0.04, "unit": "µM"}]}]}
